An excerpt weighted towards active compounds, which were near 3.5% of everything screened.
MEKK2wt PB1 HTS = raises or lowers MEK5 binding to wildtype human MEKK2 PB1 domain | binding response (% of control), % at 10 µM | 290,000 compounds, 1.1% hits | bead flow cytometry, Alexa488-MEK5 binding to MEKK2 WT; actives lie on both sides | Q9Y2U5; in the data active = binding response below about 67% or above about 130%
MEKK3 PB1 HTS = modulators (inhibitors or enhancers) of MEK5 binding to human MEKK3 PB1 domain; Q99759; bead-based flow cytometry, Alexa488-MEK5 binding to MEKK3; actives lie on both sides; 0 = blocked by unlabeled MEK5, 100 = vehicle; binding response (% of control), % at 10 µM; 290,000 compounds, 1.4% hits; AID 1529;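 active = binding response more than 3 SD above or below the average of its plate-row segment, actives on both sides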;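 note: Alexa488 bead fluorescence after subtracting the streptavidin-only scavenger bead signal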
ABCG2 block = inhibitors of human ABCG2 transporter, ABCB1 counter-screen; Q9UNQ0; IgMXP3 cells, JC-1 efflux, flow cytometry; inhibition, % at 6.6 µM; 190,000 compounds, 0.1% hits; AID 1325;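 active = inhibition above 80%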;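 note: 0% = DMSO and 100% = nicardipine control wells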
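Test system: IgMXP3 (ABCG2) plus far-red-tagged CCRF-Adr (ABCB1) cells. Reagent: JC-1 dye as substrate. Timing: 10 min exposure at 25 °C with rotation, no wash. Measured by: flow cytometric JC-1 green MFI at 530 nm. Read-out: percent efflux inhibition, scaled nicardipine 100% to DMSO 0%. Control set: nicardipine and DMSO wells.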
MEKK2 mut-MEK5 = signal of MEK5 binding to mutant human MEKK2 PB1 domain; bead flow cytometry, Alexa488-MEK5 binding to MEKK2 mutant; percent response, % at 10 µM; 290,000 compounds, 0.35% hits; in the data active = percent response above about 24%, passing the limit was not always enough
ABCB1 inh = human ABCB1 inhibition, ABCG2 as counter-screen; CCRF-Adr cells, JC-1 efflux, flow cytometry; inhibition, % at 6.6 µM; 190,000 compounds, 0.067% hits; AID 1326; in the data active = inhibition above about 40%;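 note: 0% = vehicle and 100% = reference inhibitor; higher value means more JC-1 retained so stronger ABCB1 efflux block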
Target sequence (P08183 whole entry, looked up): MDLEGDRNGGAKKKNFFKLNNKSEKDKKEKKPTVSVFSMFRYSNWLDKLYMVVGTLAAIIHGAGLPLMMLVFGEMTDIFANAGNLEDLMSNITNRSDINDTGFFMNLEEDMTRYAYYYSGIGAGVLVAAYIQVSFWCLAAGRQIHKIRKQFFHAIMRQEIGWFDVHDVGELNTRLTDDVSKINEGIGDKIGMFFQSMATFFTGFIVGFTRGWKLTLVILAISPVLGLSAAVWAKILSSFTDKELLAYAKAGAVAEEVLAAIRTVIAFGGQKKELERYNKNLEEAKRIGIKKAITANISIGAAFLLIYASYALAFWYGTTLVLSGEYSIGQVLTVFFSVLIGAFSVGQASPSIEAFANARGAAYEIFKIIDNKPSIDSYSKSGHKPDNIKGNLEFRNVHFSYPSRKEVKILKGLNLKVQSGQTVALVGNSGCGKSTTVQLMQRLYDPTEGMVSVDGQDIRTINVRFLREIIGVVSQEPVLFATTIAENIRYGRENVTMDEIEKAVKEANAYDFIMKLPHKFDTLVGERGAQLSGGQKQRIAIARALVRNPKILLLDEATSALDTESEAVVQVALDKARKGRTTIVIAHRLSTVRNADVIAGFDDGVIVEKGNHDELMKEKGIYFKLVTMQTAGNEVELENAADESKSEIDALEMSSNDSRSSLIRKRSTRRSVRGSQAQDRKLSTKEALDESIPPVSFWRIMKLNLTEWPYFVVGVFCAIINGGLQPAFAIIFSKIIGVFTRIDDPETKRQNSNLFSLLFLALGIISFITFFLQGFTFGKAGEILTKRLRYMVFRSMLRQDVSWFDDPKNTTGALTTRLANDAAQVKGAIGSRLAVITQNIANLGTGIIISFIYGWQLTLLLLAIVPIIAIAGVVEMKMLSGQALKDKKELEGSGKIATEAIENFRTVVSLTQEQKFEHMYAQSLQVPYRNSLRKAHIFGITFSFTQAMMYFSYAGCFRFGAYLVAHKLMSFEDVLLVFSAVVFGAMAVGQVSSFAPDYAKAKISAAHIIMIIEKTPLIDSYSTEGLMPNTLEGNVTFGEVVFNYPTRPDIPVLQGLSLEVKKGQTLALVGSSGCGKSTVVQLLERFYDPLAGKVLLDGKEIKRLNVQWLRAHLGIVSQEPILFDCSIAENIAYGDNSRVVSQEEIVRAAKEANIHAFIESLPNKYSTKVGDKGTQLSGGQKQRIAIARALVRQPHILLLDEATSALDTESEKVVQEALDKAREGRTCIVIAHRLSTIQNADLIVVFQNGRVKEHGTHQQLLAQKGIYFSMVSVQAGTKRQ
WT yeast gro inh = growth inhibition of WT yeast, mitochondrial fusion screen; inhibition, % at 10 µM; mitochondrial fusion phenotypic screen, WT strain; 190,000 compounds, 2.1% hits; in the data active = inhibition above about 58%; tested in S. cerevisiae
MEKK2wt confirm = raises or lowers MEK5 binding to wildtype human MEKK2, retest; shares compounds with MEKK3 PB1 HTS; bead flow cytometry, Alexa488-MEK5 binding to MEKK2 WT; actives lie on both sides; binding response (% of control), % at 10 µM; 5,900 compounds, 2.4% hits; in the data active = binding response below about 16% or above about 210%; inactive = in between
MEKK2mut-MEK5 = signal of MEK5 binding to mutant human MEKK2, retest | AID 1893 | shares compounds with MEKK3 PB1 HTS | percent response, % at 10 µM | 5,900 compounds, 2% hits | bead flow cytometry, Alexa488-MEK5 binding to MEKK2 mutant; in the data active = percent response mostly above about 71%, no sharp cut-off; inactive = mostly below about 38%;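 note: higher means compound restores mutant binding toward wildtype level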
MEKK3 confirm = confirmation of inhibitors of MEK5 binding to human MEKK3; AID 1894; shares compounds with MEKK3 PB1 HTS; 5,900 compounds, 1.8% hits; bead flow cytometry, Alexa488-MEK5 binding to MEKK3; hits give low values; binding response (% of control), % at 10 µM;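 active = binding response below 72% of control, or above a set upper limit, though filed actives all read lower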;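 note: 100% = DMSO only wells and 0% = binding blocked by excess unlabeled MEK5; lower values mean stronger disruption of MEK5 binding to MEKK3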
An asterisk follows results filed as active; · = no result given; [ ] = dose if it differs, or a comment.

SMILES	MEKK2wt PB1 HTS	MEKK3 PB1 HTS	ABCG2 block	MEKK2 mut-MEK5	ABCB1 inh	WT yeast gro inh	MEKK2wt confirm	MEKK2mut-MEK5	MEKK3 confirm
O=C(Cc1cccc2ccccc12)N/N=C/c1ccc(Sc2nc3ccccc3s2)o1	101	97	-2	0	0	6	·	·	·
COC(=O)CCSCC(=O)N1N=C(c2ccc(OC)cc2)CC1c1cccc(OC)c1OC (configuration not stated)	80	93	4	-14	2	-3	·	·	·
COc1ccc(OC)c(-c2csc(NC(=O)CSc3ccc([N+](=O)[O-])cc3)n2)c1	110	141*	-1	0	0	33	103	-3	102
COc1ccccc1/C=C/C(=O)NCC(=O)n1nc(C)cc1C	59*[inhibitor]	58*[inhibitor]	·	-40	·	·	101	0	104
CCOC(=O)C1=C(Nc2ccc(OC)cc2)OCC1=O	87	89	·	-13	·	·	·	·	·
COc1ccc(Oc2ccc(C(F)(F)F)cc2NC(=O)c2ccc(C)cc2)cc1	135	142*	·	37	·	·	105	-2	103
O=C(CN1CCC(O)(c2cccc(F)c2)CC1)NCCc1c[nH]c2ccccc12	178*	124	·	46	·	·	129	22	108
C=CCc1ccccc1OCC(=O)NNC(=S)NCc1ccccc1	106	104	·	4	·	·	·	·	·
COC(=O)c1ccc(C2C(Oc3ccc(OC)cc3)C(=O)N2CCc2ccc(OC)c(OC)c2)cc1 (configuration not stated)	109	157*	20	1	2	9	104	4	104
O=C(c1cc([N+](=O)[O-])ccc1N1CCOCC1)N1CCN(c2ccccc2)CC1	108	104	·	7	·	·	·	·	·
COc1ccc(NS(=O)(=O)c2cccc(C(=O)NC3CCN(Cc4ccccc4)CC3)c2)cc1	110	77*[inhibitor]	·	-4	·	·	120	7	105
O=C(Nc1nc2ccsc2c(=O)s1)C1CCC1	116	129*	·	32	·	·	99	0	102
COc1ccc([N+](=O)[O-])cc1NC(=O)c1ccc(C)o1	109	187*	37	1	2	1	96	-1	95
CCCCN(C)C(=O)c1oc2ccc(S(=O)(=O)N3CCCCCC3)cc2c1C	94	97	9	-3	1	18	·	·	·
CCO/N=C(/c1nonc1N)N1CCN(c2ccc([N+](=O)[O-])cc2)CC1	118	129*	8	5	1	10	103	6	108
CCN(CC)CCN1C(=O)/C(=C\c2ccc(Cl)c([N+](=O)[O-])c2)SC1=Nc1ccc(OC)cc1	197*	109	·	36*	·	·	154	25	108
O=C(NCc1cn(-c2ccccc2)nc1-c1ccccc1)c1cccc([N+](=O)[O-])c1	114	101	11	8	1	20	·	·	·
CCOc1ccccc1C1CC(c2cccs2)=NN1S(C)(=O)=O (configuration not stated)	76	2.0*[inhibitor]	1	-5	1	-20	89	-7	89
CCNC(=O)NC(=O)C(C)On1nnc2ccc(S(=O)(=O)N(CC)CC)cc21 (configuration not stated)	106	150*	-13	1	-2	-5	98	2	101
O=[N+]([O-])c1cccc(-n2nnnc2CN2CCCC2)c1	94	104	1	-2	0	4	·	·	·
O=[N+]([O-])c1ccc(O)c(C(C#Cc2ccccc2)N2CCOCC2)c1 (configuration not stated)	77	67*[inhibitor]	·	-13	·	·	105	4	105
Cc1ccc(C)c(NS(=O)(=O)c2cc3c4c(c2)CC(=O)N4CCC3)c1	95	97	·	-1	·	·	·	·	·
O=C(O)CC1(CC(=O)Nc2cc(F)ccc2Cl)CCCCC1	131	134*	·	28	·	·	97	-2	99
Cc1c(C=O)c2cc(OCc3ccccc3)ccc2n1C	102	105	·	7	·	·	·	·	·
Cc1cc2ccccc2n1CCNC(=O)c1ccc(Br)o1	99	47*[inhibitor]	2	8	0	10	21	-30	53*
SMILES	MEKK2wt PB1 HTS	MEKK3 PB1 HTS	ABCG2 block	MEKK2 mut-MEK5	ABCB1 inh	WT yeast gro inh	MEKK2wt confirm	MEKK2mut-MEK5	MEKK3 confirm
CN(Cc1nc(Cc2cccc(C(F)(F)F)c2)no1)C1CC(C)(C)NC(C)(C)C1	112	103	0	3	0	-3	·	·	·
O=C(O)CCCNC(=O)c1ccc(NC(=O)Cc2ccc(Cl)cc2)cc1	99	101	4	2	1	0	·	·	·
CCCc1cc(-c2n[nH]c(=S)n2CC)cs1	88	97	-1	-14	0	39	·	·	·
Cc1ccc2nc(N(CCCN(C)C)C(=O)CN3C(=O)c4ccccc4C3=O)sc2c1	125	100	2	9	2	17	·	·	·
O=C(CSc1nc2ccccc2s1)N1N=C(c2cccs2)CC1c1ccc(F)cc1 (configuration not stated)	95	73*[inhibitor]	1	-1	0	18	95	-7	98
Cc1cccc(N(CC(=O)NCc2ccco2)C(=O)CCC(=O)Nc2nccs2)c1	86	98	1	-8	0	-30	·	·	·
COC/C=C/C1=CC2=CC(=O)C(C)(OC(=O)c3cnc4ccccc4n3)C(=O)C2=CN1c1ccccc1 (configuration not stated)	94	95	·	4	·	·	·	·	·
O=C(NCc1ccccc1C(F)(F)F)C1CC(c2ccc(C(F)(F)F)cc2)=NO1 (configuration not stated)	103	81*[inhibitor]	·	-2	·	·	101	1	99
C#CC1(NC(=O)NC(C)C)CCCCC1	107	108	3	1	0	4	·	·	·
CCN(CC)c1ccc(C=C2C(=O)OC(c3ccccc3)OC2=O)cc1 (configuration not stated)	92	102	22	-4	5	-2	·	·	·
O=C(O)CC/C(=N/Nc1ncc(C(F)(F)F)cc1Cl)C(=O)O	99	99	1	-2	0	-2	·	·	·
CCOc1ccc(NC(=O)[C@@H]2CCC(=O)N2C2OC(=O)c3ccccc32)cc1 (some centres not stated)	99	101	·	-2	·	·	·	·	·

Screening results as filed in PubChem.
